{"source": "ChEMBL document CHEMBL1649277", "about": "“Inhibition of herpesvirus replication by 5-substituted 4'-thiopyrimidine nucleosides” (Antimicrob Agents Chemother, 2009)", "key": {"Human alphaherpesvirus 2 [1]": {"tested_on": "Human alphaherpesvirus 2", "assay": "Antiviral activity against HSV2 infected in BALB/c mouse assessed as virus-induced mortality rate at […], po BID administered 48 hrs post infection", "assay_type": "functional"}, "Human alphaherpesvirus 2 [2]": {"tested_on": "Human alphaherpesvirus 2", "assay": "Antiviral activity against HSV2 infected in BALB/c mouse assessed as virus-induced mortality rate at […], po BID administered 72 hrs post infection", "assay_type": "functional"}, "Human alphaherpesvirus 2 [3]": {"tested_on": "Human alphaherpesvirus 2", "assay": "Antiviral activity against HSV2 AG-3 harboring TK Q105P mutant gene infected in HFF after 3 days by plaque reduction assay", "assay_type": "functional, organism-based", "settings": "Human alphaherpesvirus 2, AG-3, 72 h", "in_short": "(§1)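 Confluent HFF monolayers (passage <10) were infected in triplicate wells at 20–30 plaques per well, with 1 h adsorption and rocking every 15 min. Six serial dilutions (top 100 μM) were made in MEM with 2% FBS and pooled human immunoglobulin. Cells were incubated 3 days and stained with crystal violet. Plaques were counted, and EC50 was interpolated from plaque reduction.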"}, "Human alphaherpesvirus 2 [4]": {"tested_on": "Human alphaherpesvirus 2", "assay": "Antiviral activity against HSV2 infected in BALB/c mouse assessed mean time to virus-induced death at 10 mg/kg, po BID administered 72 hrs post infection", "assay_type": "functional"}, "Human alphaherpesvirus 2 [5]": {"tested_on": "Human alphaherpesvirus 2", "assay": "Antiviral activity against HSV2 infected in BALB/c mouse assessed mean time to virus-induced death at 10 mg/kg, po BID administered 24 hrs post infection", "assay_type": "functional"}, "Human betaherpesvirus 5 [6]": {"tested_on": "Human betaherpesvirus 5", "assay": "Antiviral activity against human cytomegalovirus C8914-6 harboring UL97 I244V, L595F and UL54 L501F mutant gene infected in HFF after 8 to 10 days by plaque reduction assay", "assay_type": "functional, organism-based", "settings": "Human betaherpesvirus 5, C8914-6", "in_short": "(§2)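 Plaque reduction in confluent HFF with six serial dilutions (top 100 μM) and no immunoglobulin added. Virus was adsorbed 1 h on triplicate wells. Cells were incubated 8 days, stained with 0.017% neutral red in PBS, and plaques counted. EC50 is the concentration reducing plaque number by 50%.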"}, "Human betaherpesvirus 5 [7]": {"tested_on": "Human betaherpesvirus 5", "assay": "Antiviral activity against human cytomegalovirus 759D100 harboring deletion mutation in UL97 gene and UL54 A987G mutant gene infected in HFF after 8 to 10 days by plaque reduction assay", "assay_type": "functional, organism-based", "settings": "Human betaherpesvirus 5, 759D100", "in_short": "as §2"}, "Human alphaherpesvirus 2 [8]": {"tested_on": "Human alphaherpesvirus 2", "assay": "Antiviral activity against HSV2 infected in BALB/c mouse assessed mean time to virus-induced death at 30 mg/kg, po BID administered 24 hrs post infection", "assay_type": "functional"}, "Human alphaherpesvirus 2 [9]": {"tested_on": "Human alphaherpesvirus 2", "assay": "Antiviral activity against HSV2 infected in BALB/c mouse assessed mean time to virus-induced death at 30 mg/kg, po BID administered 48 hrs post infection", "assay_type": "functional"}, "Human alphaherpesvirus 2 [10]": {"tested_on": "Human alphaherpesvirus 2", "assay": "Antiviral activity against HSV2 12247 harboring TK C337Y mutant gene infected in HFF after 3 days by plaque reduction assay", "assay_type": "functional, organism-based", "settings": "Human alphaherpesvirus 2, 12247, 72 h", "in_short": "as §1"}, "Human alphaherpesvirus 2 [11]": {"tested_on": "Human alphaherpesvirus 2", "assay": "Antiviral activity against HSV2 infected in BALB/c mouse assessed mean time to virus-induced death at 10 mg/kg, po BID administered 48 hrs post infection", "assay_type": "functional"}, "Human alphaherpesvirus 2 [12]": {"tested_on": "Human alphaherpesvirus 2", "assay": "Antiviral activity against HSV2 infected in BALB/c mouse assessed as virus-induced mortality rate at 10 mg/kg, po BID administered 24 hrs post infection", "assay_type": "functional"}, "Human alphaherpesvirus 2 [13]": {"tested_on": "Human alphaherpesvirus 2", "assay": "Antiviral activity against HSV2 infected in BALB/c mouse assessed as virus-induced mortality rate at 30 mg/kg, po BID administered 48 hrs post infection", "assay_type": "functional"}, "Human alphaherpesvirus 1": {"tested_on": "Human alphaherpesvirus 1", "assay": "Antiviral activity against HSV1 SC16-S1 harboring TK A265T/C336Y mutant gene infected in HFF after 3 days by plaque reduction assay", "assay_type": "functional, organism-based", "settings": "Human alphaherpesvirus 1, SC16-S1, 72 h", "in_short": "as §1"}, "Human alphaherpesvirus 2 [14]": {"tested_on": "Human alphaherpesvirus 2", "assay": "Antiviral activity against HSV2 MS infected in HFF after 3 days by plaque reduction assay", "assay_type": "functional, organism-based", "settings": "Human alphaherpesvirus 2, MS, 72 h", "in_short": "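Confluent primary HFF monolayers (passage <10), triplicate wells, virus dosed at 20–30 plaques/well. Adsorption was 1 h with rocking every 15 min. Six serial dilutions, top 100 μM, were made in MEM with 2% FBS plus pooled human immunoglobulin. After 3 days, wells were stained with 0.1% crystal violet in 20% methanol and plaques counted microscopically. EC50 was interpolated.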"}, "Human gammaherpesvirus 4": {"tested_on": "Human gammaherpesvirus 4", "assay": "Antiviral activity against Epstein-Barr virus infected in human Akata cells after 72 hrs", "assay_type": "functional, organism-based", "settings": "human gammaherpesvirus 4, Akata", "in_short": "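Akata cells were kept in RPMI 1640 with 10% FBS. Compound ranged 100 to 0.032 μM. Latent cells were induced to lytic infection with 50 μg/ml goat anti-human IgG, and 4 × 10^4 cells were added per well. After 72 h, DNA was alkali/NaCl-denatured, blotted to nylon membrane, and viral DNA quantified by digoxigenin-probe hybridization with anti-hapten antibody detection.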"}, "[15]": {"assay": "Selectivity index, ratio of CC50 for HFF to EC50 for HSV2 MS infected in HFF"}, "Human alphaherpesvirus 2 [16]": {"tested_on": "Human alphaherpesvirus 2", "assay": "Antiviral activity against HSV2 infected in BALB/c mouse assessed as virus-induced mortality rate at 30 mg/kg, po BID administered 24 hrs post infection", "assay_type": "functional"}, "Human alphaherpesvirus 2 [17]": {"tested_on": "Human alphaherpesvirus 2", "assay": "Antiviral activity against HSV2 infected in BALB/c mouse assessed as virus-induced mortality rate at 10 mg/kg, po BID administered 72 hrs post infection", "assay_type": "functional"}, "[18]": {"assay": "Cytotoxicity against human HSB2 cells after 3 days by MTS assay", "assay_type": "cell-based, CCRF-HSB-2"}, "Human gammaherpesvirus 8": {"tested_on": "Human gammaherpesvirus 8", "assay": "Antiviral activity against Human herpesvirus 8 infected in human BCBL1 cells assessed as inhibition of viral replication after 7 days", "assay_type": "functional, organism-based", "settings": "Human gammaherpesvirus 8, BCBL1, 168 h", "in_short": "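BCBL1 cells in RPMI 1640 with 10% FBS, compound diluted in triplicate wells with a top concentration of 100 μM. Lytic infection was induced with phorbol 12-myristate 13-acetate at 100 ng/ml final. After 7 days at 37°C in humidified CO2, viral DNA in total DNA was measured by TaqMan qPCR. EC50 was taken as 50% reduction of viral DNA.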"}, "Human alphaherpesvirus 2 [19]": {"tested_on": "Human alphaherpesvirus 2", "assay": "Antiviral activity against HSV2 harboring frameshift mutation in TK infected in HFF after 3 days by plaque reduction assay", "assay_type": "functional, organism-based", "settings": "Human alphaherpesvirus 2, 72 h", "in_short": "as §1"}, "Human alphaherpesvirus 2 [20]": {"tested_on": "Human alphaherpesvirus 2", "assay": "Antiviral activity against HSV2 infected in BALB/c mouse assessed as virus-induced mortality rate at 30 mg/kg, po BID administered 72 hrs post infection", "assay_type": "functional"}, "[21]": {"assay": "Cytotoxicity against HFF after 3 days by MTS assay", "assay_type": "cell-based", "settings": "human, HFF cells"}, "Human alphaherpesvirus 2 [22]": {"tested_on": "Human alphaherpesvirus 2", "assay": "Antiviral activity against HSV2 infected in BALB/c mouse assessed mean time to virus-induced death at […], po BID administered 72 hrs post infection", "assay_type": "functional"}}, "data": [{"smiles": "O=c1[nH]c(=O)n([C@H]2C[C@H](O)[C@@H](CO)S2)cc1I", "values": [{"measurement": "Activity", "setting": "Human alphaherpesvirus 2 [1]", "result": 93, "unit": "%"}, {"measurement": "Activity", "setting": "Human alphaherpesvirus 2 [2]", "result": 100, "unit": "%"}, {"measurement": "EC50", "setting": "Human alphaherpesvirus 2 [3]", "result": "> 444", "unit": "µM"}, {"measurement": "Time", "setting": "Human alphaherpesvirus 2 [4]", "result": 10.7, "unit": "days"}, {"measurement": "Time", "setting": "Human alphaherpesvirus 2 [5]", "result": 9.8, "unit": "days"}, {"measurement": "EC50", "setting": "Human betaherpesvirus 5 [6]", "result": 43, "unit": "µM"}, {"measurement": "EC50", "setting": "Human betaherpesvirus 5 [7]", "result": 14, "unit": "µM"}, {"measurement": "Time", "setting": "Human alphaherpesvirus 2 [8]", "result": 12.1, "unit": "days"}, {"measurement": "Time", "setting": "Human alphaherpesvirus 2 [9]", "result": 12.8, "unit": "days"}, {"measurement": "EC50", "setting": "Human alphaherpesvirus 2 [10]", "result": "> 444", "unit": "µM"}, {"measurement": "Time", "setting": "Human alphaherpesvirus 2 [11]", "result": 10.4, "unit": "days"}, {"measurement": "Activity", "setting": "Human alphaherpesvirus 2 [12]", "result": 67, "unit": "%"}, {"measurement": "Activity", "setting": "Human alphaherpesvirus 2 [13]", "result": 100, "unit": "%"}, {"measurement": "EC50", "setting": "Human alphaherpesvirus 1", "result": "> 444", "unit": "µM"}, {"measurement": "EC50", "setting": "Human alphaherpesvirus 2 [14]", "result": 0.45, "unit": "µM"}, {"measurement": "EC50", "setting": "Human gammaherpesvirus 4", "result": "> 0.16", "unit": "µM"}, {"measurement": "Ratio CC50/EC50", "setting": "[15]", "result": "> 140"}, {"measurement": "Activity", "setting": "Human alphaherpesvirus 2 [16]", "result": 100, "unit": "%"}, {"measurement": "Activity", "setting": "Human alphaherpesvirus 2 [17]", "result": 73, "unit": "%"}, {"measurement": "CC50 at 72 h", "setting": "[18]", "result": "> 100", "unit": "µM"}, {"measurement": "EC50", "setting": "Human gammaherpesvirus 8", "result": "> 4", "unit": "µM"}, {"measurement": "EC50", "setting": "Human alphaherpesvirus 2 [19]", "result": 77, "unit": "µM"}, {"measurement": "Activity", "setting": "Human alphaherpesvirus 2 [20]", "result": 100, "unit": "%"}, {"measurement": "CC50 at 72 h", "setting": "[21]", "result": "> 70", "unit": "µM"}, {"measurement": "Time", "setting": "Human alphaherpesvirus 2 [22]", "result": 10, "unit": "days"}]}]}
